High-throughput results as filed in PubChem BioAssay.
This excerpt belongs to a sample that is enriched for hits.
Fibroblast inh: antiproliferative effect on LL 47 fibroblasts – human, LL 47 cells, CellTiter-Glo luminescence, primary screen; LL 47 human lung fibroblast viability, ATP luminescence; active compounds read low; viability, % at 10 µM; 85,000 tested, 1.1% active;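 active = viability at or below 50% in the single dose screen; inactive = viability above 50%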;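 note: compound exposure lasted 72 h before the ATP readout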
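Assay system: human lung fibroblast line LL 47, low passage. Input: 1,150 fibroblasts seeded per well. Times: overnight cell rest, 72 h compound treatment at 37 °C. Evaluation: % viability of median cell-only signal. Technique: luminescent ATP detection, CellTiter-Glo. Control set: cell-only wells, no compound.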
HUVEC prolif 384: inhibitors of HUVEC proliferation, primary screen, cell-based, 384-well | CellTiter-Glo luminescence, 72 h; active compounds read low | viability, % at 10 µM (by protocol) | 86,000 tested, 1.1% active | AID 648, 2007;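 active = viability at or below 30%; inactive = viability above 30%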
H69AR growth 86K: proliferation blockers of H69AR lung cancer cells, primary screen, cell-based, human, 86K library | H69AR lung tumor viability, ATP luminescence, 72 h; active compounds read low | 85,000 tested, 6% active | viability, % at 10 µM;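 active = viability at or below 40%; inactive = viability above 40%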;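 note: multidrug resistant small cell line overexpressing MRP-1 efflux transporter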
PTEN del growth: growth suppression of PTEN-null HCT116, primary screen, cell-based, CellTiter-Glo | HCT116 PTEN-null viability, 60 h; active compounds read low | viability, % at 10 µM | 140,000 tested, 1.2% active | AID 827, 2007;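 active = viability at or below a set limit, 4 SD under the median of all tested compounds, cut at about 3.7% in these data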;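 note: PTEN knockout HCT116 line with beta catenin targeted HCT116 as companion control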
bCat KO growth: primary screen for growth suppressors in beta-catenin knockout HCT116 cells (colon tumor, human); 140,000 tested, 1.5% active; AID 818, 2007; viability, % at 10 µM; HCT116 beta-catenin knockout viability, CellTiter-Glo, 60 h; active compounds read low;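 active = viability at or under a set limit, the compound median less 4 SD, cut at about 6% in these data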
Of the large screens only hits and unclear results are named; the others gave an inactive call.

Cc1cc(F)ccc1S(=O)(=O)Nc1ccccc1C(=O)Nc1ccccc1-c1nc2ccccc2[nH]1	bCat KO growth 3.7 (no result: Fibroblast inh, HUVEC prolif 384, H69AR growth 86K)
CCCC(=O)N1c2ccccc2C(=C2SC(C(=O)OC)=C(C(=O)OC)S2)C(=S)C1(C)C	H69AR growth 86K 23.8
CC(=O)[C@H]1[C@@H]2C(=O)N(c3cccc(Cl)c3)C(=O)[C@@H]2[C@H]2c3ccccc3C=CN21	none
O=C1COc2ccc(C(=O)CSc3nnc(Cc4cccs4)n3-c3ccc(Cl)cc3)cc2N1	H69AR growth 86K 27
Cc1ccccc1Cn1ccc(-c2ccc(Cl)cc2)c(C#N)c1=O	none (no result: Fibroblast inh, HUVEC prolif 384, H69AR growth 86K)
COc1cccc(N(C(=O)c2ccco2)C(C(=O)NC2CCCC2)c2cccnc2)c1 (stereo not drawn)	none
O=C(Nc1ccc(CN2CCOCC2)cc1)c1ccc(-c2ccc(Br)cc2)o1	H69AR growth 86K 19
Cc1ccc2cc3c(NC(=O)c4ccco4)nn(CC(C)C)c3nc2c1	H69AR growth 86K 35
CCOc1ccc2nc(NC(=O)CN3CCC(n4nnc5cc(F)ccc54)CC3)sc2c1	HUVEC prolif 384 9.2
Cc1cccc(S(=O)(=O)C(C#N)c2nc3ccccc3nc2N2CC(C)OC(C)C2)c1 (stereo not drawn)	none
O=C(NCCCn1ccnc1)c1cc2cc([N+](=O)[O-])ccc2oc1=O	none (no result: Fibroblast inh, HUVEC prolif 384, H69AR growth 86K)
COc1ccc(C(=O)c2ccc(Cl)cc2)c2ccccc12	H69AR growth 86K 17
COCCOC(=O)c1[nH]c2c(c1C)C(=O)CC(c1ccc(N(C)C)cc1)C2 (stereo not drawn)	none
CCC(=O)c1ccc2ncccc2c1	none (no result: Fibroblast inh, HUVEC prolif 384, H69AR growth 86K)
N#C[C@H]1[C@H](c2ccccc2)[C@](C#N)(C(=O)c2ccccc2)[C@@H]2C=Cc3ccccc3N21	PTEN del growth 3.3, bCat KO growth 5.3 (no result: Fibroblast inh, HUVEC prolif 384, H69AR growth 86K)
CCCn1c(NC(=O)c2cccc(S(=O)(=O)N3CCCC3)c2)nc2ccccc21	H69AR growth 86K 17, PTEN del growth 2.0, bCat KO growth 2.9
COc1ccc(-c2[nH]c(-c3ccc(F)cc3)nc2SCC(=O)NCc2ccco2)cc1OC	H69AR growth 86K 39
Cc1oc2c(cc(NS(=O)(=O)c3cccs3)c3ccccc32)c1C(=O)OC(C)C	none
O=C(NC1CCCCC1)C(c1cccnc1)N(C(=O)CCl)c1cccc(Cl)c1 (stereo not drawn)	PTEN del growth 3.1, bCat KO growth 3.9 (no result: Fibroblast inh, HUVEC prolif 384, H69AR growth 86K)
CCCCOc1ccc(-c2nnn(CC(=O)NCc3ccco3)n2)cc1	H69AR growth 86K 29.1
O=C(Nc1ccc(F)cc1)Nc1ccc(N2CCCC2)c(S(=O)(=O)Nc2ccccc2Cl)c1	PTEN del growth 1.9, bCat KO growth 2.8 (no result: Fibroblast inh, HUVEC prolif 384, H69AR growth 86K)
COc1ccccc1/C=N/n1c(C)nnc1-n1nc(C)cc1C	none
CCn1c(=N)n(CC(=O)c2ccc(OC)cc2)c2ccccc21	none (no result: Fibroblast inh, HUVEC prolif 384, H69AR growth 86K)
COC(=O)c1ccc(CNC(=O)COC(=O)C2CCC(C(C)(C)C)CC2)cc1 (stereo not drawn)	none (no result: Fibroblast inh, HUVEC prolif 384, H69AR growth 86K)
Cc1nn(C)c(C)c1S(=O)(=O)N1CCC(C(=O)NCC2COc3ccccc3O2)CC1 (stereo not drawn)	none
Cc1cccnc1NCc1ccc(O)c2ncccc12	H69AR growth 86K 13, PTEN del growth 2.5, bCat KO growth 3.9
O=C(N/N=C/C(Br)=C\c1ccccc1)c1ccc2nc[nH]c2c1	PTEN del growth 3.3, bCat KO growth 2.2 (no result: Fibroblast inh, HUVEC prolif 384, H69AR growth 86K)
Cn1cc(/C=N/n2cnc3sc4c(c3c2=O)CCCC4)c2ccccc21	H69AR growth 86K 26.5
Cc1csc(NC(=O)c2nc(-c3ccccc3)n(-c3ccccc3)n2)n1	H69AR growth 86K 26 (no result: Fibroblast inh)
CC(C)c1nc(SCC(=O)NCc2ccccc2)n[nH]1	none
Cc1cc(CNC(=O)C(C)Cc2ccccc2)nn1C (stereo not drawn)	none (no result: Fibroblast inh, HUVEC prolif 384, H69AR growth 86K)
CCOC(=O)N1CCN(C(=O)c2cccn3c(=O)c4cc(Cl)ccc4nc23)CC1	none (no result: Fibroblast inh, HUVEC prolif 384, H69AR growth 86K)
COc1ccc(-c2cc3ccccc3oc2=O)cc1NC(=O)c1ccc([N+](=O)[O-])o1	none (no result: Fibroblast inh, HUVEC prolif 384, H69AR growth 86K)
CC(=O)[C@H]1CC[C@H]2[C@@H]3CCC4=CC(=O)CC[C@]4(C)[C@H]3CC[C@]12C	H69AR growth 86K 29
CCOC(=O)C1=C(CSc2nc3ccccc3s2)NC(=O)NC1c1cccc([N+](=O)[O-])c1 (stereo not drawn)	none (no result: Fibroblast inh, HUVEC prolif 384, H69AR growth 86K)
Oc1ccccc1CN1CCC(C(O)(c2ccccc2)c2ccccc2)CC1	none (no result: Fibroblast inh, HUVEC prolif 384, H69AR growth 86K)
S=c1[nH]nc(-c2ccc3c(c2)OCO3)n1-c1ccccc1	none (no result: Fibroblast inh, HUVEC prolif 384, H69AR growth 86K)
CC(=O)Nc1ccc2nc(-c3cccs3)[nH]c2c1	none
CCC(=O)NC(NC(=S)Nc1ccc(S(N)(=O)=O)cc1)C(Cl)(Cl)Cl (stereo not drawn)	none (no result: Fibroblast inh, HUVEC prolif 384, H69AR growth 86K)
CC1(C)CC(=O)C2=C(C1)N(c1ccccc1)C(N)=C(C#N)C2c1ccccc1 (stereo not drawn)	none
CCOC(=O)c1cnc(-n2nc(C)cc2C)nc1NNc1cc(-c2ccccc2)nc(C)n1	bCat KO growth 3.8 (no result: Fibroblast inh, HUVEC prolif 384, H69AR growth 86K)
Cc1ccc2[nH]c(=O)c(COC(=O)c3cccs3)cc2c1	none (no result: Fibroblast inh, HUVEC prolif 384, H69AR growth 86K)
Cc1c(CN(C)C(=O)c2sc3cc(Cl)ccc3c2Cl)cnn1C	HUVEC prolif 384 21
COc1ccc(Nc2nc(-c3sc(NC(C)=O)nc3C)cs2)cc1	H69AR growth 86K 13
COc1ccc(-c2ccc(-c3nnn(CC(=O)N4CCOCC4)n3)cc2)cc1	Fibroblast inh 38, H69AR growth 86K 24
CC(=O)Nc1ccccc1/C=C/c1ccc2c(C)ccc(O)c2n1	none (no result: Fibroblast inh, HUVEC prolif 384, H69AR growth 86K)
Cn1c(=O)[nH]c(=O)c2c1nc1n2CCCN1CCc1ccccc1	none
COc1ccc(-c2nc3ccc([N+](=O)[O-])cc3[nH]2)cc1	none (no result: Fibroblast inh, HUVEC prolif 384, H69AR growth 86K)
O=C(Nc1nc2ccccc2n1CCN1CCCCC1)C1CCCCC1	H69AR growth 86K 31
N#CC1=C(N)C(C#N)(C#N)C2(CCC3(CC2)OCCO3)C2CC3(CC=C12)OCCO3 (stereo not drawn)	none
CCN=C1SC(C(=O)Nc2ccccc2)CC(=O)N1CC (stereo not drawn)	none
CCCn1c(C)cc(C(=O)COC(=O)c2ccc[nH]c2=O)c1C	none (no result: Fibroblast inh, HUVEC prolif 384, H69AR growth 86K)
CCN1CCN(c2ccc(NC(=O)CCc3c(C)nc4c(-c5ccccc5)c(C)nn4c3C)cc2)CC1	PTEN del growth 1.9, bCat KO growth 0.9 (no result: Fibroblast inh, HUVEC prolif 384, H69AR growth 86K)
O=C1/C(=C/c2cccnc2)Oc2cc(OS(=O)(=O)c3ccc(F)cc3)ccc21	H69AR growth 86K 35.3
CCOc1cc2[nH]c(=S)n(CCCOC)c(=O)c2cc1OCC	none
C=CCNC(=S)N1CCN(CCN=CC2=C(O)CC(c3cccs3)CC2=O)CC1 (stereo not drawn)	none
COCCCn1c(=N)c(C(=O)NCc2ccc3c(c2)OCO3)cc2c(=O)n3cccc(C)c3nc21	none (no result: PTEN del growth, bCat KO growth)
O=C(NCc1cccnc1)C1CCCN(Cc2cnn(-c3ccccc3)c2-n2cccc2)C1 (stereo not drawn)	none
N#CCCN(C(=O)COC(=O)c1ccc(CNS(=O)(=O)c2ccc(F)c(Cl)c2)cc1)c1ccc(F)cc1	none (no result: Fibroblast inh, HUVEC prolif 384, H69AR growth 86K)
Cc1nc(-c2ccc(NC(=O)CC(C)C)cc2)cs1	none (no result: Fibroblast inh, HUVEC prolif 384, H69AR growth 86K)
Cc1ccc(C)c(NC(=O)C(Sc2ncnc3ccccc23)c2ccccc2)c1 (stereo not drawn)	PTEN del growth 1.2 (no result: Fibroblast inh, HUVEC prolif 384, H69AR growth 86K)
COC(=O)c1c(CSc2ccc(C)c(C)c2)noc1C(=O)NCc1ccc(OC)cc1	none (no result: Fibroblast inh, HUVEC prolif 384, H69AR growth 86K)
Cc1cccc(NS(=O)(=O)c2cc(C(=O)N3CCCC3)ccc2Cl)c1	none (no result: Fibroblast inh, HUVEC prolif 384, H69AR growth 86K)
